Compound activity as filed in PubChem BioAssay.
An excerpt weighted towards active compounds, which were near 2.1% of everything screened.
p-CIP stab down – p/CIP-EGFP fusion destabilizers, primary screen, fluorescence, F442A cells. 290,000 tested, 0.01% active. decrease of EGFP signal, % at 10 µM. 16 h. Q05BA5;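 active = EGFP signal decrease of at least 30% at 10 µM or well 3 SD below plate mean, unless failing retest; inactive = the rest, including hits failing retest or dose response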
RanGTP-Impb inh – inhibitors of RanGTP-importin-beta interaction, primary screen, biochemical, FRET, CFP-Ran, YFP-importin-beta, homogeneous | inhibition, % (concentration not given with the values) | 300,000 tested, 1.1% active | Ran GTPase (GTP-bound) - importin-beta complex | AID 2216, 2009 | cell-free CFP-Ran/YFP-importin-beta FRET ratio;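 active = more than half of the replicate wells show a fall in the fluorescence ratio signal beyond about 16%, limit read from the data, passing the limit was not always enough; inconclusive = exactly half of the replicate wells pass the set limit; inactive = fewer than half of replicates pass the limit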;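 also: 0% = DMSO wells and 100% = Ran loaded with GDP instead of GTP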
DSG3 Ab inh – inhibitors of pemphigus antibody binding to DSG3, primary screen, biochemical, bead-based, flow cytometry, scFv-GFP; Desmoglein-3 (Homo sapiens), P32926; DSG3-coupled beads, scFv-anti-DSG3-GFP binding; hits give low values; binding (percent of control), % at 10 µM; 310,000 tested, 0.48% active;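 active = binding more than 3 SD below its plate's average and above zero; inconclusive = below that plate limit but binding exactly zero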;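 also: hits lower antibody fragment binding to DSG3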
Target sequence (P32926 whole entry, looked up, the tested form may be a part): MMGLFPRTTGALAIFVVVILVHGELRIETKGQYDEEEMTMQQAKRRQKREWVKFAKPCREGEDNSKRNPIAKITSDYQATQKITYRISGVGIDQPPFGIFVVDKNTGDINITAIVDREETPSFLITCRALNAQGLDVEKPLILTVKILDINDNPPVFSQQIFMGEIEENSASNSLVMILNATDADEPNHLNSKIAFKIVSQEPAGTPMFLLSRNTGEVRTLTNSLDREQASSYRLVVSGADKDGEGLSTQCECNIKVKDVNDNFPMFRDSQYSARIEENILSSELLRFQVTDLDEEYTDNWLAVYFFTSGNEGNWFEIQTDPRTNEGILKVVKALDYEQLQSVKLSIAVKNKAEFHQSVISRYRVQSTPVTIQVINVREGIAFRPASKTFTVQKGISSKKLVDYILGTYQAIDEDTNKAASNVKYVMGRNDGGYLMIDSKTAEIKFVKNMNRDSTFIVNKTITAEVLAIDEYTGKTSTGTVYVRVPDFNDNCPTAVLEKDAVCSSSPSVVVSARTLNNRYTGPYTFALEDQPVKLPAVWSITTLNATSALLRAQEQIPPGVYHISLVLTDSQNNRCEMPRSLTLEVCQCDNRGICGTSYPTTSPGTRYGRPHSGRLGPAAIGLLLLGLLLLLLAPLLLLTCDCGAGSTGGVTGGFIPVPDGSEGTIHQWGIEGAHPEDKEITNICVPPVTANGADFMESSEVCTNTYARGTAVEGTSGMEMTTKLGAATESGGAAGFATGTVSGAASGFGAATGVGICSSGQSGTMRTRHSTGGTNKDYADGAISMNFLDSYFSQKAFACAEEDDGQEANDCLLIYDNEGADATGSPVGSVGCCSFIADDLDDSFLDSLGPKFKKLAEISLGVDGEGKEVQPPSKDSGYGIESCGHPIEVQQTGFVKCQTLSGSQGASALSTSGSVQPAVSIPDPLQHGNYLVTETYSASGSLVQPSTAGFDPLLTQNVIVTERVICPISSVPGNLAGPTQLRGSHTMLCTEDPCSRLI
Hck Nef HTS – inhibitors of Nef-activated human Hck kinase, primary screen, biochemical, Z-Lyte FRET, 384-well, Hck-YEEI; Tyrosine-protein kinase HCK (Homo sapiens), P08631; Recombinant Hck-YEEI plus Nef, Z-Lyte FRET kinase assay; inhibition, % at 20 µM; 220,000 tested, 0.68% active;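 active = Hck-Nef kinase inhibition above about 50%, limit read from the data; inactive = inhibition below that limit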;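 also: 0% = DMSO with Hck plus Nef and 100% = Hck alone without Nef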
Runt-SMMHC FRET – inhibitors of RUNX1 Runt–CBFb-SMMHC binding, primary screen, biochemical, FRET, Cerulean-Runt, Venus-CBFb-SMMHC, uHTS; Cerulean-Runt/Venus-CBFb-SMMHC FRET ratio 530/480, 1 h; inhibition, % at 20 µM; 220,000 tested, 0.74% active; AID 1434, 2008;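 active = mean inhibition across duplicate retests at 20 µM reaching about 50%, limit read from the data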;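 also: 0% = DMSO wells and 100% = wells with excess untagged CBFb-SMMHC; inhibitors lower the FRET ratio by blocking Runt binding to CBFb-SMMHC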
Runt-CBFb FRET – inhibitors of RUNX1 Runt–CBFb binding, primary screen, biochemical, FRET, Cerulean-Runt, Venus-CBFb, uHTS; Cerulean-Runt/Venus-CBFb FRET ratio 530/480, 1 h; inhibition, % at 20 µM; 220,000 tested, 0.46% active; AID 1496, 2009;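 active = inhibition over about 50% at 20 µM in the single-dose screen, limit read from the data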;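 also: 0% = DMSO wells and 100% = excess unlabeled CBFb competitor control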
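System: Cerulean-labeled Runt domain protein | Quantity: 100 nM of each labeled protein | Schedule: 1 h compound exposure, room temperature | Detection: Fluorescence energy transfer, 422 nm excitation, 530/480 nm emission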
RUNX1 CBFb TR – inhibitors of RUNX1 Runt–CBFb binding, biochemical, TR-FRET. TR-FRET RUNX1 Runt domain-CBFb binding. inhibition, % at 20 µM. shares compounds with Runt-CBFb FRET. 480 tested, 20% active; in the data active = inhibition above about 40%
* marks the source's active call; other numbers are inactive results.

How did Cc1ccc(OCC(=O)Nc2ccncc2)c(C)c1 do in these assays?
p-CIP stab down: -15; RanGTP-Impb inh: inconclusive; DSG3 Ab inh: 101

Results for O=C(NCc1ccco1)c1cccnc1-c1nc2ccccc2s1 ?
p-CIP stab down: -10; RanGTP-Impb inh: 4; DSG3 Ab inh: 99; Hck Nef HTS: 0; Runt-SMMHC FRET: 31; Runt-CBFb FRET: 50*; RUNX1 CBFb TR: 40*

How did O=C(Cn1ncc(Cl)c(Cl)c1=O)Nc1ccc2c(c1)OCO2 do in these assays?
DSG3 Ab inh: 87

How did Cc1cc(C)cc(OCC(=O)N(Cc2ccccc2)C2CCS(=O)(=O)C2)c1 (configuration not stated) do in these assays?
p-CIP stab down: 19; RanGTP-Impb inh: 1; DSG3 Ab inh: 110

How did CN1CCc2cccc3c2[C@H]1Cc1ccc(O)c(O)c1-3 do in these assays?
p-CIP stab down: -12; RanGTP-Impb inh: 3; DSG3 Ab inh: 113; Hck Nef HTS: 4; Runt-CBFb FRET: 73*; RUNX1 CBFb TR: 36

How did Clc1ccc(CSc2ccc(-c3ccco3)nn2)cc1 do in these assays?
p-CIP stab down: 4; RanGTP-Impb inh: 1; DSG3 Ab inh: 108; Hck Nef HTS: 19; Runt-SMMHC FRET: 56; Runt-CBFb FRET: 56*; RUNX1 CBFb TR: 52*

What do the screens show for `COc1ccc(-n2c(O)c(/C=N/NS(=O)(=O)c3ccc(C)cc3)c3ccccc3c2=O)cc1OC`?
p-CIP stab down: -43; RanGTP-Impb inh: 0; Hck Nef HTS: -22; Runt-SMMHC FRET: -68; Runt-CBFb FRET: -12

What do the screens show for `CCC(NS(=O)(=O)c1ccc2c(c1)Cc1cc(S(=O)(=O)NC(CC)C(=O)O)ccc1-2)C(=O)O` (configuration not stated)?
p-CIP stab down: 2; RanGTP-Impb inh: 2; DSG3 Ab inh: 114

What do the screens show for `CN(C)S(=O)(=O)c1ccc(=S)[nH]c1`?
p-CIP stab down: -15; RanGTP-Impb inh: 0; DSG3 Ab inh: 101; Hck Nef HTS: 1; Runt-SMMHC FRET: 43; Runt-CBFb FRET: 50*; RUNX1 CBFb TR: -61

Results for O=C(CN1CCN(c2ccccc2O)CC1)Nc1cccnc1Cl ?
p-CIP stab down: 12; RanGTP-Impb inh: 2; DSG3 Ab inh: 93; Hck Nef HTS: -8; Runt-SMMHC FRET: 4; Runt-CBFb FRET: 0

What do the screens show for `CCN(CC)S(=O)(=O)c1ccc(OC)c(NS(=O)(=O)c2ccc(F)cc2)c1`?
p-CIP stab down: -13; RanGTP-Impb inh: -2; DSG3 Ab inh: 107; Hck Nef HTS: -1; Runt-SMMHC FRET: 149; Runt-CBFb FRET: 50*; RUNX1 CBFb TR: -11

Results for COc1cccc(-c2coc3c(C)c4oc(=O)c(CCC(=O)O)c(C)c4cc23)c1 ?
p-CIP stab down: -22; RanGTP-Impb inh: -1; DSG3 Ab inh: 116

What do the screens show for `OCCN1CCN(C(=S)c2ccc(Cl)cc2)CC1`?
p-CIP stab down: -16; RanGTP-Impb inh: 6; Hck Nef HTS: 6; Runt-SMMHC FRET: 40; Runt-CBFb FRET: 53*; RUNX1 CBFb TR: 11

How did CC(C)(CNC(=O)c1ccccc1F)CNC(=O)c1ccccc1F do in these assays?
RanGTP-Impb inh: 0; DSG3 Ab inh: 105

What do the screens show for `O=C1CCNc2ccc(-c3ccccc3)cc21`?
p-CIP stab down: 2; RanGTP-Impb inh: -9; DSG3 Ab inh: 100; Hck Nef HTS: -23; Runt-SMMHC FRET: -146; Runt-CBFb FRET: 60*; RUNX1 CBFb TR: 42*

What do the screens show for `COc1ccc(C2CC(=O)N3CN(c4ccccc4F)CSC3=C2C#N)cc1OC` (configuration not stated)?
p-CIP stab down: -2; RanGTP-Impb inh: -158; DSG3 Ab inh: 104; Hck Nef HTS: 1; Runt-SMMHC FRET: 87*; Runt-CBFb FRET: 52*; RUNX1 CBFb TR: 17

Results for CC(C)(C)OC(=O)N1CCC(C(=O)N2CCOCC2)CC1 ?
p-CIP stab down: 0; RanGTP-Impb inh: 1; DSG3 Ab inh: 102; Hck Nef HTS: 6; Runt-SMMHC FRET: 0; Runt-CBFb FRET: 84*; RUNX1 CBFb TR: -50

Results for C[C@H](CO)N1C[C@H](C)[C@@H](CN(C)S(C)(=O)=O)Oc2ccc(NC(=O)CCC(F)(F)F)cc2C1=O ?
DSG3 Ab inh: 100

How did COc1ccc(N(C(C)=O)S(=O)(=O)c2cc(OC)ccc2OC)cc1 do in these assays?
p-CIP stab down: -13; RanGTP-Impb inh: 6; DSG3 Ab inh: 99; Hck Nef HTS: 3; Runt-SMMHC FRET: 4; Runt-CBFb FRET: 27

Results for CC(C(=O)NCc1ccco1)n1ccc2cc(S(=O)(=O)N3CCCCC3)ccc21 (configuration not stated) ?
p-CIP stab down: -9; RanGTP-Impb inh: 4; DSG3 Ab inh: 103

How did Cc1ccc(S(=O)(=O)N(C)C[C@@H]2Oc3ccc(NC(=O)CCC(F)(F)F)cc3CC(=O)N([C@@H](C)CO)C[C@@H]2C)cc1 do in these assays?
DSG3 Ab inh: 109

Results for CCOC(=O)c1[nH]nc(-c2cc(CC)c(O)cc2O)c1-c1cscn1 ?
p-CIP stab down: -2; RanGTP-Impb inh: -2; DSG3 Ab inh: 97; Hck Nef HTS: 2; Runt-SMMHC FRET: 0; Runt-CBFb FRET: 61*; RUNX1 CBFb TR: 3

What do the screens show for `COc1ccc(OCCCC(=O)OCC(=O)c2ccc3c(c2)NC(=O)CO3)cc1`?
RanGTP-Impb inh: 1; DSG3 Ab inh: 96

What do the screens show for `N#CCCN1CCN(C(=O)c2c(N)no[n+]2[O-])CC1`?
p-CIP stab down: 5; RanGTP-Impb inh: 0; DSG3 Ab inh: 101; Hck Nef HTS: 0; Runt-SMMHC FRET: 2; Runt-CBFb FRET: 0

What do the screens show for `CN1CCc2c(sc3c2C(=O)NC(c2cccc(OC(=O)c4cccs4)c2)N3)C1` (configuration not stated)?
p-CIP stab down: -11; RanGTP-Impb inh: 140*; DSG3 Ab inh: 118; Hck Nef HTS: 24; Runt-SMMHC FRET: 106*; Runt-CBFb FRET: 51*; RUNX1 CBFb TR: 6
